Values after ≈ are worked out from the molar mass of the structure shown. Active and inactive are the calls of the source. No cut-off for these calls is given here.
Columns and labels:
[1] = target: Type II NADH:quinone oxidoreductase Ndh (Mycobacterium tuberculosis, UniProt P95160); test: Inhibition of Mycobacterium tuberculosis recombinant type II NADH dehydrogenase ndh expressed in Escherichia coli assessed as rate of NADH oxidation in the presence of an electron acceptor menadione
Outline: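 Purified N-terminal MBP-tagged Mtb Ndh (Rv1854c) expressed in E. coli, 70 nM, with 500 µM NADH in 50 mM HEPES pH 7.1 (K₂HPO₄). Compound pre-incubated 15 min at 25°C, reaction started with 100 µM menadione. NADH oxidation followed at 340 nm every 60 s. Rate taken from linear slope; IC50 is the mean ± SD of at least 3 independent experiments.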

[2] = target: T1, Type II NADH:quinone oxidoreductase NdhA (Mycobacterium tuberculosis, UniProt P95200); test: Inhibition of Mycobacterium smegmatis MC2 155 recombinant ndhA assessed as rate of NADH oxidation in the presence of an electron acceptor menadione; design: species or system Mycolicibacterium smegmatis
T1 sequence (P95200 whole entry): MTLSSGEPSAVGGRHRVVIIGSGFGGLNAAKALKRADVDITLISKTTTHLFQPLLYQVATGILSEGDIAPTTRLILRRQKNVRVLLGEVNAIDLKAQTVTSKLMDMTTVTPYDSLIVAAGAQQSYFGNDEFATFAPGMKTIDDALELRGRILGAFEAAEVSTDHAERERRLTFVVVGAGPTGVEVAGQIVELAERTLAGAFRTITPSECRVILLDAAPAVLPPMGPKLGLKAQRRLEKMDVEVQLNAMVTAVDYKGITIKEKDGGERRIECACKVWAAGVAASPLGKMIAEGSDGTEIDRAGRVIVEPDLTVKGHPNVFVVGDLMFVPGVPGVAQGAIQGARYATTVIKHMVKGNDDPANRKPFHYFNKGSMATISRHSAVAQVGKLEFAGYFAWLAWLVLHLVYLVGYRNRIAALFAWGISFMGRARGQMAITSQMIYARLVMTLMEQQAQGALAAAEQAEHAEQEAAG

[3] = system: Mycobacterium tuberculosis; test: Antimycobacterial activity against Mycobacterium tuberculosis H37Rv assessed as reduction in bacterial cell growth by measuring resazurin reduction incubated for 6 days by fluorescence microplate based assay; type: functional; conditions: time 6 day
[4] = system: Mycolicibacterium smegmatis; test: Antibiotic activity against Mycobacterium smegmatis mc2155 assessed as reduction in bacterial cell growth by measuring resazurin reduction incubated for 6 days by fluorescence microplate based assay; type: functional; conditions: mc2155, 144 h, time 6 day
[5] = Octanol/PBS partition coefficient, logD of compound at pH 7.4 measured after 2 hrs by shake flask method; type: physicochemical; conditions: octanol/water, pH 7.4, 2 h
Outline: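 A 10 mM DMSO stock was diluted 50-fold into 1:1 octanol:PBS pH 7.4 and shaken gently for 2 h at room temperature. Each phase was diluted 50-fold in MeOH and quantified by LC-MS/MS. LogD = log of the octanol/PBS concentration ratio from mass signals. Run in triplicate.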

Mycobacterium marinum [6] = test: Antibiotic activity against Mycobacterium marinum M strain assessed as reduction in bacterial cell growth by measuring resazurin reduction incubated for 6 days by fluorescence microplate based assay; type: functional; conditions: 144 h, time 6 day
[7] = Aqueous solubility of compound in pH 7.4 […]; type: physicochemical; conditions: buffer
Outline: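 A 10 mM DMSO stock was diluted 50-fold into PBS pH 7.4 or methanol and shaken gently for 24 h at room temperature. Samples were centrifuged, filtered (0.45 µm), diluted 50-fold in MeOH and analysed by LC-MS/MS. Solubility = (AUC PBS/AUC MeOH)×200. Run in triplicate.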

Mycobacterium avium = test: Antibiotic activity against Mycobacterium avium TMC 724, ATCC-25291 assessed as reduction in bacterial cell growth by measuring resazurin reduction incubated for 6 days by fluorescence microplate based assay; type: functional; conditions: TMC 724, ATCC-25291, 144 h, time 6 day
Escherichia coli = test: Antibiotic activity against Escherichia coli deltatolC BW25113 deltatolC assessed as reduction in bacterial cell growth by measuring resazurin reduction incubated for 6 days by fluorescence microplate based assay; type: functional; conditions: 144 h, time 6 day
Outline: (§1)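 E. coli BW25113, E. coli ΔtolC and S. aureus SH1000 were cultured and tested in cation-adjusted Mueller Hinton II broth. Viability was read by adding resazurin and measuring resorufin fluorescence at Ex 530 nm / Em 590 nm.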

Bacillus subtilis = test: Antibiotic activity against Bacillus subtilis ATCC6633 assessed as reduction in bacterial cell growth by measuring resazurin reduction incubated for 6 days by fluorescence microplate based assay; type: functional; conditions: ATCC6633, 144 h, time 6 day
Staphylococcus aureus = test: Antibiotic activity against Staphylococcus aureus SH1000 assessed as reduction in bacterial cell growth by measuring resazurin reduction incubated for 6 days by fluorescence microplate based assay; type: functional; conditions: SH1000, 144 h, time 6 day; outline: as §1
[8] = system: Mycobacteroides abscessus; test: Antibiotic activity against Mycobacterium abscessus CIP104536, Smooth variant assessed as reduction in bacterial cell growth by measuring resazurin reduction incubated for 6 days by fluorescence microplate based assay; type: functional; conditions: 144 h, time 6 day
Pseudomonas aeruginosa = test: Antibiotic activity against Pseudomonas aeruginosa POA1 assessed as reduction in bacterial cell growth by measuring resazurin reduction incubated for 6 days by fluorescence microplate based assay; type: functional; conditions: POA1, 144 h, time 6 day
[9] = system: Mycobacterium tuberculosis; test: Antimycobacterial activity against Mycobacterium tuberculosis H37Rv infected in human A-THP1 macrophages assessed as viability of infected macrophages incubated for 96 hrs by fluorescence microplate assay; type: functional, organism-based
Outline: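 THP-1 cells differentiated with 50 ng/mL PMA for 72 h, infected with log-phase H37Rv (MOI 10, 2 h), and extracellular bacteria killed with 50 µg/mL amikacin for 1 h. Cells detached and seeded at 5×10⁵/mL in RPMI-10% FBS with PMA onto pre-dispensed compound, 96 h at 37°C, 5% CO₂. Macrophage viability by 0.05% resazurin fluorescence.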

[10] = system: Mycobacterium tuberculosis; test: Antibiotic activity against Mycobacterium tuberculosis H37Rv assessed as reduction in bacterial cell growth by measuring resazurin reduction incubated for 6 days by fluorescence microplate based assay; type: functional; conditions: 144 h, time 6 day
Acinetobacter baumannii = test: Antibiotic activity against Acinetobacter baumannii LMG-17978 assessed as reduction in bacterial cell growth by measuring resazurin reduction incubated for 6 days by fluorescence microplate based assay; type: functional; conditions: LMG-17978, 144 h, time 6 day
[11] = system: Mycobacteroides abscessus; test: Antibiotic activity against Mycobacterium abscessus CIP104536, Rough variant assessed as reduction in bacterial cell growth by measuring resazurin reduction incubated for 6 days by fluorescence microplate based assay; type: functional; conditions: 144 h, time 6 day
Klebsiella pneumoniae = test: Antibiotic activity against Klebsiella pneumoniae LMG 2095 assessed as reduction in bacterial cell growth by measuring resazurin reduction incubated for 6 days by fluorescence microplate based assay; type: functional; conditions: LMG 2095, 144 h, time 6 day
[12] = Toxicity in noninfected zebrafish larvae assessed as larval development; design: species or system Danio rerio; conditions: in vivo
[13] = Toxicity in noninfected zebrafish larvae assessed as toxic effect; design: species or system Danio rerio; conditions: in vivo
Mycobacterium marinum [14] = test: In vivo antimycobacterial efficacy in Mycobacterium marinum expressing Wasabi infected zebrafish larvae assessed as prolongation of survival treated for 4 days after 1 day post infection; type: functional, organism-based; conditions: dose 0.3-1.2 µM, time 4.0 day, DDE = dose-dependent effect
Outline: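 Golden mutant or Tg(mpeg1:mCherry) zebrafish embryos were dechorionated and anaesthetised in 0.016% tricaine. At 30 hpf, 2–3 nL containing about 200–250 cfu of Wasabi-expressing M. marinum M (pTEC15) was injected into the caudal vein. The inoculum was confirmed by plating on 7H10. Embryos were kept in E3 at 28.5 °C, 12 per well, to follow infection and survival.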

Mycobacterium marinum [15] = test: In vivo antimycobacterial efficacy in Mycobacterium marinum expressing Wasabi infected zebrafish larvae assessed as prolongation of survival time at 4.8 uM treated for 4 days after 1 day post infection; type: functional; conditions: time 4 day
Mycobacterium marinum [16] = test: in vivo antimycobacterial efficacy in Mycobacterium marinum infected zebrafish larvae assessed as reduction in bacterial burden at 0.25 to 2 micog/ml measured after 2 to 4 days off post infection; type: functional, organism-based; conditions: time 2-4 day

Type II NADH:quinone oxidoreductase Ndh, sequence (P95160 whole entry): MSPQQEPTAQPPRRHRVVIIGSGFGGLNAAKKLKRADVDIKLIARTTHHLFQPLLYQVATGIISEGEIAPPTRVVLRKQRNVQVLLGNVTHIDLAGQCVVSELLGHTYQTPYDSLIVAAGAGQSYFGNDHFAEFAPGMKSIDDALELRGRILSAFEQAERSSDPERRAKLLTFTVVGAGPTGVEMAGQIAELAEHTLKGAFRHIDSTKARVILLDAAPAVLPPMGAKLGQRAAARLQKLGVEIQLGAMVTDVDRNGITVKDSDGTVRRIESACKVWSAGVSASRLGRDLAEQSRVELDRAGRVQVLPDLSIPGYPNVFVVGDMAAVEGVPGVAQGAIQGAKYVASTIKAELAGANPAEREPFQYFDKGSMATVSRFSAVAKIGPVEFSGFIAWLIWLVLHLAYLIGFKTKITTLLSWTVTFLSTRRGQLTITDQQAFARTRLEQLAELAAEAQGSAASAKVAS

COc1ccc(CN2CC[C@]34OC[C@H](C(C)C)N3C(=O)CC[C@@H]4C2)cc1 showed an IC50 [1] of 200 nM, an IC50 [2] of 2340 nM and an MIC98 [3] of 4.7 µM (≈ 1.68 µg/mL).

CC(C)(C)[C@H]1CO[C@]23CCN(Cc4ccccc4)C[C@H]2CCC(=O)N13 showed an MIC98 [3] of 25 µM (≈ 8.56 µg/mL).

With C[C@H]1CO[C@]23CCN(Cc4ccccc4)C[C@H]2CCC(=O)N13 the MIC98 [3] was over 100 µM.

Cc1ccc(CN2CC[C@]34OC[C@H](C(C)C)N3C(=O)CC[C@@H]4C2)cc1 gave an MIC98 [3] of 1.7 µM (≈ 0.582 µg/mL).

Compound CC(C)[C@H]1CO[C@]23CCN(Cc4ccccc4)C[C@H]2CCC(=O)N13 has an MIC [4] of 29.2 µM (≈ 9.59 µg/mL), a logD [5] of 2.7 and an IC50 [2] of 980 nM. For the same compound, the MIC (Mycobacterium marinum [6]) was 6.3 µM (≈ 2.07 µg/mL), the solubility [7] was 178 µM (≈ 58.5 µg/mL) and the MIC (Mycobacterium avium) was 13.1 µM (≈ 4.3 µg/mL). For the same compound, the MIC (Escherichia coli) was over 100 µM, the MIC (Bacillus subtilis) was over 100 µM and the MIC (Staphylococcus aureus) was over 100 µM. The MIC [8] was at least 100 µM, the MIC (Pseudomonas aeruginosa) was over 100 µM and the IC50 [9] was 8200 nM. It also gave an MIC [10] of 3.2 µM (≈ 1.05 µg/mL), an MIC (Acinetobacter baumannii) of over 100 µM and an MIC [11] of at least 100 µM. The MIC (Klebsiella pneumoniae) was over 100 µM.

With CC(C)[C@H]1CO[C@]23CCN(Cc4ccc(C(F)(F)F)nc4)C[C@H]2CCC(=O)N13 the Activity [12] was “Non-Toxic”, the IC50 [1] was 32 nM and the logD [5] was 2.7. The IC50 [2] was 330 nM, the Activity [13] was “Non-Toxic” and the Activity (Mycobacterium marinum [14]) was “Dde”. It also gave a Time (Mycobacterium marinum [15]) of 3 days, an MIC98 [3] of 0.59 µM (≈ 0.234 µg/mL) and an IC50 [9] of 2400 nM. For the same compound, the Activity (Mycobacterium marinum [16]) was “Active”.

— ChEMBL document CHEMBL5150070, “Tricyclic SpiroLactams Kill Mycobacteria In Vitro and In Vivo by Inhibiting Type II NADH Dehydrogenases” (J Med Chem, 2022)
